Measured values collected from several papers.
Compare with care: the assays were run in different laboratories.
pknB: Serine/threonine-protein kinase PknB (pknB, Mycobacterium tuberculosis, UniProt P9WI81)
DPP4: Dipeptidyl peptidase 4 (DPP4, Homo sapiens, UniProt P27487)
1-deoxy-D-xylulose 5-phosphate reductoisomerase: 1-deoxy-D-xylulose 5-phosphate reductoisomerase (Mycobacterium tuberculosis, UniProt P9WNS1)
ENAH: Protein enabled homolog (ENAH, UniProt Q8N8S7)

Structure (SMILES) | target | test | setting | measurement | result
CC(C)(C)OC(=O)N1CCN(c2ccc(Nc3nccc(-c4ccccc4)n3)cc2C(F)(F)F)CC1 | pknB | enzyme activity, inhibitor | – | IC50 | > 20 µM
CC(C)[C@H](N)C(=O)N1CCC[C@H]1C(=O)N[C@H](C(=O)N1CCC[C@H]1C(=O)N[C@H](C(=O)O)[C@@H](C)O)C(C)C | DPP4 | enzyme activity, inhibitor, absorbance | pH 8 | IC50 | 131 µM
CC(=O)N(O)CCC(c1ccc(-c2c(C)noc2C)cc1)P(=O)(O)O (centres unmarked) | 1-deoxy-D-xylulose 5-phosphate reductoisomerase | enzyme activity, inhibitor, absorbance | pH 7.5 | IC50 | 21.5 µM
CC(C)[C@H](N)C(=O)N1CCC[C@H]1C(=O)N[C@H](C(=O)N1CCC[C@H]1C(=O)NCC(=O)O)C(C)C | DPP4 | enzyme activity, inhibitor, absorbance | pH 8 | IC50 | 84.9 µM
CN1[C@H]2CC[C@@H]1[C@@H](c1cc(-c3ccccc3)no1)[C@H](OC(c1ccc(F)cc1)c1ccc(F)cc1)C2 | Transporter (Slc6a2, Rattus norvegicus, UniProt Q63380) | ligand displacement, radioligand | cell membranes | Ki | 0.413 µM
CC(=O)N[C@@H](CO)C(=O)N[C@@H](Cc1ccccc1)C(=O)N[C@@H](CCC(=O)O)C(=O)N[C@@H](Cc1ccccc1Cl)C(=O)N1CCC[C@H]1C(=O)N1CCC[C@H]1C(=O)N1CCC[C@H]1C(=O)N1CCC[C@H]1C(=O)O | ENAH | binding, fluorescence | – | Kd | 4.6 µM
CC(=O)N(O)CCC(c1ccc(-c2cccc(C)c2)cc1)P(=O)(O)O (centres unmarked) | 1-deoxy-D-xylulose 5-phosphate reductoisomerase | enzyme activity, inhibitor, absorbance | pH 7.5 | IC50 | 2.4 µM
CC(=O)N[C@@H](CO)C(=O)N[C@@H](Cc1ccccc1)C(=O)N[C@@H](CCC(=O)O)C(=O)N[C@@H](Cc1ccccc1Cl)C(=O)N1CCC[C@H]1C(=O)N1CCC[C@H]1C(=O)N1CCC[C@H]1C(=O)N1CCC[C@H]1C(=O)N[C@H](C(=O)N[C@@H](CCC(=O)O)C(=O)N[C@@H](CC(=O)O)C(=O)N[C@@H](CC(=O)O)C(=O)N[C@@H](CC(C)C)C(N)=O)[C@@H](C)O | ENAH | binding, fluorescence | – | Kd | 1.43 µM
CC(=O)N(O)CCC(c1ccc(-c2ccsc2)cc1)P(=O)(O)O (centres unmarked) | 1-deoxy-D-xylulose 5-phosphate reductoisomerase | enzyme activity, inhibitor, absorbance | pH 7.5 | IC50 | 5.7 µM
CC(C)[C@H](N)C(=O)N1CCC[C@H]1C(=O)N[C@H](C(=O)N1CCC[C@H]1C(=O)N[C@@H](Cc1ccc(O)cc1)C(=O)O)C(C)C | DPP4 | enzyme activity, inhibitor, absorbance | pH 8 | IC50 | 80.7 µM
COc1cccc(-c2ccnc(Nc3ccc(N4CCN(C(=O)OC(C)(C)C)CC4)c(C(F)(F)F)c3)n2)c1 | pknB | enzyme activity, inhibitor | – | IC50 | > 20 µM
